Measured values published in ChEMBL document CHEMBL2396518, “A facile synthesis, anti-inflammatory and analgesic activity of isoxazolyl-2,3-dihydrospiro[benzo[f]isoindole-1,3'-indoline]-2',4,9-triones” (2013).

Key:
Type in all cases: functional
Rattus norvegicus [1] = assay: Antiinflammatory activity in carrageenan-induced Wistar rat paw edema model assessed as paw volume at 100 mg/kg, po administered 30 mins prior to carrageenan challenge measured at 2 hrs by plethysmographic analysis (reference value: 1.07 +/- 0.08 ml)
Rattus norvegicus [2] = assay: Antiinflammatory activity in carrageenan-induced Wistar rat paw edema model assessed as paw volume at 100 mg/kg, po administered 30 mins prior to carrageenan challenge measured at 6 hrs by plethysmographic analysis (reference value: 0.96 +/- 0.03 ml)
Rattus norvegicus [3] = assay: Antiinflammatory activity in carrageenan-induced Wistar rat paw edema model assessed as paw volume at 100 mg/kg, po administered 30 mins prior to carrageenan challenge measured at 4 hrs by plethysmographic analysis (reference value: 1.2 +/- 0.05 ml)
Rattus norvegicus [4] = assay: Antiinflammatory activity in carrageenan-induced Wistar rat paw edema model assessed as paw volume at 100 mg/kg, po administered 30 mins prior to carrageenan challenge measured at 1 hr by plethysmographic analysis (reference value: 0.90 +/- 0.05 ml)
Mus musculus [5] = assay: Analgesic activity in Swiss albino mouse assessed as inhibition of acetic acid-induced writhing at 50 mg/kg, po administered 30 mins followed by acetic acid challenge measured for 20 mins relative to control
Procedure, shortened: (§1)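 Mice were fasted 18 h with water ad libitum and split into 6 groups. Test agents were dosed orally at 50 mg/kg, with diclofenac 50 mg/kg as standard. After 30 min, 1.0% v/v acetic acid was given ip at 1 mL/100 g. Writhes were counted over 20 min. % inhibition = (mean control writhes − mean test writhes)/mean control writhes × 100. Results are mean ± S.E.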

Mus musculus [6] = assay: Analgesic activity in Swiss albino mouse assessed as inhibition of acetic acid-induced writhing at 50 mg/kg administered 30 mins followed by acetic acid challenge measured for 20 mins relative to control; procedure, shortened: as §1

SMILES	Activity (Rattus norvegicus [1]) [mL]	Activity (Rattus norvegicus [2]) [mL]	Activity (Rattus norvegicus [3]) [mL]	Activity (Rattus norvegicus [4]) [mL]	inhibition in vivo at 50 mg/kg (Mus musculus [5]) [%]	inhibition in vivo at 50 mg/kg (Mus musculus [6]) [%]
Cc1noc(/C=C/c2ccccc2)c1N1CC2=C(C(=O)c3ccccc3C2=O)C12C(=O)Nc1ccccc12 (stereo unspecified)	0.84	0.6	0.75	0.75	22.4	
Cc1ccc(/C=C/c2onc(C)c2N2CC3=C(C(=O)c4ccccc4C3=O)C23C(=O)Nc2ccccc23)cc1 (stereo unspecified)	0.8	0.54	0.69	0.7	26.3	
COc1ccc(/C=C/c2onc(C)c2N2CC3=C(C(=O)c4ccccc4C3=O)C23C(=O)Nc2ccccc23)cc1 (stereo unspecified)	0.91	0.6	0.65	0.8	19.6	
Cc1noc(/C=C/c2ccc(Cl)cc2)c1N1CC2=C(C(=O)c3ccccc3C2=O)C12C(=O)Nc1ccccc12 (stereo unspecified)	0.69	0.41	0.65	0.54	50.4	
Cc1noc(/C=C/c2ccc(Cl)cc2Cl)c1N1CC2=C(C(=O)c3ccccc3C2=O)C12C(=O)Nc1ccccc12 (stereo unspecified)	0.71	0.32	0.54	0.57	44.8	
Cc1noc(/C=C/c2c(Cl)cccc2Cl)c1N1CC2=C(C(=O)c3ccccc3C2=O)C12C(=O)Nc1ccccc12 (stereo unspecified)	0.7	0.4	0.67	0.54	48.3	
Cc1noc(/C=C/c2ccccc2O)c1N1CC2=C(C(=O)c3ccccc3C2=O)C12C(=O)Nc1ccccc12 (stereo unspecified)	0.81	0.52	0.8	0.78	20.4	
Cc1noc(/C=C/c2ccccc2)c1N1CC2=C(C(=O)c3ccccc3C2=O)C12C(=O)Nc1ccc(Cl)cc12 (stereo unspecified)	0.83	0.63	0.82	0.82	16.5	
COc1ccc2c(c1)C1(C(=O)N2)C2=C(CN1c1c(C)noc1/C=C/c1ccccc1)C(=O)c1ccccc1C2=O (stereo unspecified)	0.91	0.6	0.81	0.73	18.4	
Cc1ccc2c(c1)C1(C(=O)N2)C2=C(CN1c1c(C)noc1/C=C/c1ccccc1)C(=O)c1ccccc1C2=O (stereo unspecified)	0.89	0.55	0.83	0.77	19.5	
O=C(O)Cc1ccccc1Nc1c(Cl)cccc1Cl [DICLOFENAC]						53.6
